These results are taken from ChEMBL document CHEMBL5120843, “Structure and Antimicrobial Activity of Rare Lactone Lipids from the Sooty Mold (Scorias spongiosa)” (J Nat Prod, 2022).

Assay [1] relates to Pichia kudriavzevii. As to the kind of experiment: Antifungal activity against Candida krusei ATCC 6258 incubated for 46 to 50 hrs by CLSI protocol based assay. Format: functional, organism-based.
Assay [2] concerns Cryptococcus neoformans. As to the kind of experiment: Antifungal activity against Cryptococcus neoformans ATCC 90113 incubated for 70 to 74 hrs by CLSI protocol based assay. The assay is classed as functional, organism-based.
Assay [3] concerns Cryptococcus neoformans. As to the kind of experiment: Antifungal activity against Cryptococcus neoformans ATCC 90113 assessed as minimum inhibitory concentration incubated for 70 to 74 hrs by CLSI protocol based assay. Format: functional. Conditions: time 70-74 hrs. The gist of the method: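 Cryptococcus neoformans in Sabouraud dextrose broth at final 1.5 × 10^3, serially diluted samples in duplicate, final concentration 1/100th of stock. Read at 530 nm before and after 35 °C for 70–74 h. MIC is the lowest test concentration with no detectable growth.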

Assay [4] concerns Cryptococcus neoformans. As to the kind of experiment: Antifungal activity against Cryptococcus neoformans ATCC 90113 assessed as minimum fungicidal concentration incubated for 70 to 74 hrs by CLSI protocol based assay. The conditions noted are these: time 70-74 hrs. The assay is classed as functional. A digest of the protocol:
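From clear wells of the Cryptococcus broth assay (Sabouraud dextrose, 35 °C, 70–74 h), 5 μL transferred to fresh medium and reincubated under the same conditions. MFC is the lowest concentration that kills the organism.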

For assay [5], the system named is Staphylococcus aureus. Nature of the assay: Antibacterial activity against Staphylococcus aureus ATCC 29213 incubated for 16 to 20 hrs by CLSI protocol based assay. The assay is classed as functional, organism-based.
For assay [6], the system named is Staphylococcus aureus. As to the kind of experiment: Antibacterial activity against Staphylococcus aureus ATCC 29213 assessed as minimum inhibitory concentration incubated for 16 to 20 hrs by CLSI protocol based assay. Conditions: time 16-20 hrs. Format: functional.
Assay [7] deals with Staphylococcus aureus. As to the kind of experiment: Antibacterial activity against Staphylococcus aureus ATCC 29213 assessed as minimum bactericidal concentration incubated for 16 to 20 hrs by CLSI protocol based assay. The assay is classed as functional. The conditions noted are these: time 16-20 hrs.
Assay [8] deals with Staphylococcus aureus. As to the kind of experiment: Antibacterial activity against methicillin-resistant Staphylococcus aureus ATCC 33591 incubated for 16 to 20 hrs by CLSI protocol based assay. The assay is classed as functional, organism-based.
For assay [9], the system named is Staphylococcus aureus. As to the kind of experiment: Antibacterial activity against methicillin-resistant Staphylococcus aureus ATCC 33591 assessed as minimum inhibitory concentration incubated for 16 to 20 hrs by CLSI protocol based assay. Format: functional. The conditions noted are these: time 16-20 hrs.
The test system of assay [10] is Staphylococcus aureus. As to the kind of experiment: Antibacterial activity against methicillin-resistant Staphylococcus aureus ATCC 33591 assessed as minimum bactericidal concentration incubated for 16 to 20 hrs by CLSI protocol based assay. The conditions noted are these: time 16-20 hrs. The assay is classed as functional.
The test system of assay [11] is Cryptococcus neoformans. Nature of the assay: Synergistic antifungal activity against Cryptococcus neoformans H99 assessed as […] at 2 ug/ml incubated for 72 hrs by CLSI protocol based checkerboard assay. The assay is classed as functional. Conditions: dose 2 µg/ml. The gist of the method:
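Checkerboard per CLSI. Overnight C. neoformans H99 culture diluted in RPMI 1640 with MOPS, pH 7.0, to final 1.0 × 10^4 CFU/mL. […] Single-agent, solvent and media controls included. OD 490 nm read before and after 30 °C for 72 h, normalized to solvent control. FIC ≤ 0.5 scored as synergy.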

Assay [12] concerns Cryptococcus neoformans. Nature of the assay: Synergistic antifungal activity against Cryptococcus neoformans H99 assessed as fold increase in amphotericin fungicidal activity at 2 ug/ml incubated for 48 hrs by CLSI protocol based yeast peptone dextrose agar plate method. Format: functional. The conditions noted are these: dose 2 µg/ml. A digest of the protocol:
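Fungicidal read-out from the H99 checkerboard (RPMI/MOPS pH 7.0, 1.0 × 10^4 CFU/mL, 30 °C, 72 h). Plate shaken, then 2 μL from each well spotted on YPD agar and incubated at 30 °C for 48 h.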

In another assay the test system is Candida albicans. As to the kind of experiment: Antifungal activity against Candida albicans ATCC 90028 incubated for 46 to 50 hrs by CLSI protocol based assay. Format: functional, organism-based.
Assay [13] deals with Nakaseomyces glabratus. As to the kind of experiment: Antifungal activity against Candida glabrata ATCC 90030 incubated for 46 to 50 hrs by CLSI protocol based assay. The assay is classed as functional, organism-based.
Assay [14] has as its system Nakaseomyces glabratus. Nature of the assay: Antifungal activity against Candida glabrata ATCC 90030 assessed as minimum inhibitory concentration incubated for 46 to 50 hrs by CLSI protocol based assay. Conditions: time 46-50 hrs. Format: functional. A digest of the protocol:
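Candida strains in RPMI 1640/0.2% dextrose/0.03% glutamine/MOPS, pH 6.0. Inoculum 1.5 × 10^3, samples serially diluted from DMSO stocks, duplicate wells, final concentration 1/100th of stock. Read at 530 nm before and after 35 °C for 46–50 h. MIC taken as lowest test concentration with no detectable growth.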

Assay [15] relates to Nakaseomyces glabratus. As to the kind of experiment: Antifungal activity against Candida glabrata ATCC 90030 assessed as minimum fungicidal concentration incubated for 46 to 50 hrs by CLSI protocol based assay. Conditions: time 46-50 hrs. Format: functional. A digest of the protocol: (§1)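 After the Candida broth microdilution (RPMI/MOPS pH 6.0, 35 °C, 46–50 h), 5 μL from each clear well moved to fresh medium and incubated again under the same conditions. MFC defined as the lowest test concentration that kills the organism.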

Assay [16] relates to Pichia kudriavzevii. Nature of the assay: Antifungal activity against Candida krusei ATCC 6258 assessed as minimum inhibitory concentration incubated for 46 to 50 hrs by CLSI protocol based assay. Format: functional. The conditions noted are these: time 46-50 hrs. A digest of the protocol: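 Inoculum 1.5 × 10^3, samples serially diluted from DMSO stocks, duplicate wells, final concentration 1/100th of stock. Read at 530 nm before and after 35 °C for 46–50 h. MIC taken as lowest test concentration with no detectable growth.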

Assay [17] relates to Pichia kudriavzevii. Nature of the assay: Antifungal activity against Candida krusei ATCC 6258 assessed as minimum fungicidal concentration incubated for 46 to 50 hrs by CLSI protocol based assay. Format: functional. The conditions noted are these: time 46-50 hrs. The gist of the method: as §1
The test system of assay [18] is Cryptococcus neoformans. As to the kind of experiment: Synergistic antifungal activity against Cryptococcus neoformans H99 assessed as fractional inhibitory concentration incubated for 72 hrs by CLSI protocol based checkerboard assay. Format: functional. The gist of the method: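 Checkerboard in RPMI 1640 buffered with MOPS pH 7.0. Final inoculum 1.0 × 10^4 CFU/mL from an overnight H99 culture. […] OD490 read before and after 72 h at 30 °C, normalized to solvent control. FIC ≤0.5 taken as synergy.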

Converted amounts (≈) assume the structure as drawn.

What is called IC50 is the concentration that inhibits the measured activity by half. Usually MIC stands for the smallest concentration in the dilution series that meets the test's criterion for growth inhibition. As usually defined, the MFC is the lowest tested concentration that kills the fungus rather than only halting it. A word on the MBC: it is the lowest tested concentration that kills the bacteria rather than only halting them.

On to `CCCCCCCCCCCC[C@]1(C)C=C/C(=C2/C(=O)O[C@@H](CC(=O)OC)C2=O)O1`, for which the IC50 in the assay with Pichia kudriavzevii [1] came out at 20 µg/mL (≈ 47.6 µM); in the assay with Cryptococcus neoformans [2], 0.63 µg/mL (≈ 1.5 µM); with Staphylococcus aureus [5], 1.08 µg/mL (≈ 2.57 µM); in the assay with Staphylococcus aureus [8], 0.71 µg/mL (≈ 1.69 µM). Moreover, the MIC in the assay on Cryptococcus neoformans [3] is 1.25 µg/mL (≈ 2.97 µM); in the assay on Staphylococcus aureus [6], 2.5 µg/mL (≈ 5.94 µM); in the assay on Staphylococcus aureus [9], 1.25 µg/mL (≈ 2.97 µM). Moreover, in the assay on Cryptococcus neoformans [4], the MFC amounted to 1.25 µg/mL (≈ 2.97 µM). In addition, the MBC worked out at 10 µg/mL (≈ 23.8 µM) in the assay on Staphylococcus aureus [7] and 5 µg/mL (≈ 11.9 µM) in the assay with Staphylococcus aureus [10]. Further, the results for the “fold change (FC)” value in the assay with Cryptococcus neoformans [11] and with Cryptococcus neoformans [12] were 16 and 8, respectively.

As to `CCCCCCCCCCCC[C@]1(C)C=C/C(=C2/C(=O)O[C@@H](CC(=O)O)C2=O)O1`, the IC50 is 15.3 µg/mL (≈ 37.6 µM) in the assay with Candida albicans; 2.85 µg/mL (≈ 7.01 µM) with Nakaseomyces glabratus [13]; 6.31 µg/mL (≈ 15.5 µM) with Pichia kudriavzevii [1]; 0.37 µg/mL (≈ 0.91 µM) with Cryptococcus neoformans [2]; 0.44 µg/mL (≈ 1.08 µM) with Staphylococcus aureus [5]; 0.39 µg/mL (≈ 0.959 µM) with Staphylococcus aureus [8]. Moreover, the MIC came out at 10 µg/mL (≈ 24.6 µM) in the assay with Nakaseomyces glabratus [14]; 10 µg/mL (≈ 24.6 µM) in the assay with Pichia kudriavzevii [16]; 0.63 µg/mL (≈ 1.55 µM) with Cryptococcus neoformans [3]; 1.25 µg/mL (≈ 3.07 µM) with Staphylococcus aureus [6]; 0.63 µg/mL (≈ 1.55 µM) in the assay on Staphylococcus aureus [9]. For the same compound, the MFC came out at 10 µg/mL (≈ 24.6 µM) with Nakaseomyces glabratus [15], 10 µg/mL (≈ 24.6 µM) in the assay on Pichia kudriavzevii [17] and 0.63 µg/mL (≈ 1.55 µM) in the assay with Cryptococcus neoformans [4]. Moreover, the minimal bactericidal concentration (MBC) in the assay on Staphylococcus aureus [7] came out at 20 µg/mL (≈ 49.2 µM); with Staphylococcus aureus [10] it was 10 µg/mL (≈ 24.6 µM).

Take `C[C@@H]1[C@H](O)[C@@H](C)/C=C/C=C/C=C/C=C/C=C/C=C/C=C/[C@H](O[C@@H]2O[C@H](C)[C@@H](O)[C@H](N)[C@@H]2O)C[C@@H]2O[C@](O)(C[C@@H](O)C[C@@H](O)[C@H](O)CC[C@@H](O)C[C@@H](O)CC(=O)O[C@H]1C)C[C@H](O)[C@H]2C(=O)O` [AMPHOTERICIN B]: the IC50 with Candida albicans was determined as 0.14 µg/mL (≈ 0.152 µM); in the assay on Nakaseomyces glabratus [13], 0.21 µg/mL (≈ 0.227 µM); in the assay on Pichia kudriavzevii [1], 0.74 µg/mL (≈ 0.801 µM); with Cryptococcus neoformans [2], 0.35 µg/mL (≈ 0.379 µM). Further, the MIC with Nakaseomyces glabratus [14] and in the assay with Cryptococcus neoformans [3] was 0.63 µg/mL (≈ 0.682 µM) each time. For the same compound, the MFC in the assay with Nakaseomyces glabratus [15] and with Cryptococcus neoformans [4] was 0.63 µg/mL (≈ 0.682 µM) each time. The FIC in the assay on Cryptococcus neoformans [18] stood at 0.3.
